# Measured values: ChEMBL document CHEMBL3616466, “Pyrazolo[3,4-h]quinolines promising photosensitizing agents in the treatment of cancer” (Eur J Med Chem, 2015)
# Legend:
# Type in all cases: functional
# [1] = tested on: A549; test: Photocytotoxicity against human A549 cells assessed as growth inhibition at 3.75 J/cm'2 irradiation for 30 mins followed by drug treated for 72 hrs by MTT assay; conditions: A549, light or radiation study
# How it was run: (§1)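 Cells seeded at 5 × 10³ per well and pre-incubated 24 h. Drug dilutions in HBSS (pH 7.2, from DMSO stock) added for 30 min at 37 °C, then UV-A irradiation at the stated dose. Drug solution then replaced with culture medium and plates incubated 72 h. Viability by MTT; GI50 from concentration series.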
# [2] = tested on: MCF7; test: Cytotoxicity against human MCF7 cells assessed as growth inhibition after 72 hrs by MTT assay; conditions: MCF7, 72 h
# How it was run: (§2)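 Cells (5 × 10³ per well) pre-incubated 24 h at 37 °C, 5% CO₂, then exposed in the dark to serial concentrations diluted from DMSO stock into complete medium for 72 h at 37 °C. Viability read by MTT; GI50 derived. LoVo in Ham's F-12, MCF-7 and A-549 in DMEM, all with 10% FBS and penicillin/streptomycin.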
# [3] = tested on: LoVo; test: Photocytotoxicity against human LoVo cells assessed as growth inhibition at 3.75 J/cm'2 irradiation for 30 mins followed by drug treated for 72 hrs by MTT assay; conditions: light or radiation study; how it was run: as §1
# [4] = tested on: A549; test: Cytotoxicity against human A549 cells assessed as growth inhibition after 72 hrs by MTT assay; conditions: A549, 72 h; how it was run: as §2
# [5] = tested on: HL-60; test: Photocytotoxicity against human HL60 cells assessed as growth inhibition at 1.25 J/cm'2 irradiation for 30 mins followed by drug treated for 72 hrs by MTT assay; conditions: HL-60, light or radiation study; how it was run: as §1
# [6] = tested on: HL-60; test: Photocytotoxicity against human HL60 cells assessed as growth inhibition at 2.5 J/cm'2 irradiation for 30 mins followed by drug treated for 72 hrs by MTT assay; conditions: HL-60, light or radiation study; how it was run: as §1
# [7] = tested on: HL-60; test: Cytotoxicity against human HL60 cells assessed as growth inhibition after 72 hrs by MTT assay; conditions: HL-60, 72 h
# [8] = tested on: LoVo; test: Photocytotoxicity against human LoVo cells assessed as growth inhibition at 2.5 J/cm'2 irradiation for 30 mins followed by drug treated for 72 hrs by MTT assay; conditions: light or radiation study; how it was run: as §1
# [9] = tested on: Jurkat; test: Cytotoxicity against human Jurkat cells assessed as growth inhibition after 72 hrs by MTT assay
# [10] = tested on: LoVo; test: Cytotoxicity against human LoVo cells assessed as growth inhibition after 72 hrs by MTT assay; how it was run: as §2
# [11] = tested on: Jurkat; test: Photocytotoxicity against human Jurkat cells assessed as growth inhibition at 2.5 J/cm'2 irradiation for 30 mins followed by drug treated for 72 hrs by MTT assay; conditions: light or radiation study; how it was run: as §1
# [12] = tested on: A549; test: Photocytotoxicity against human A549 cells assessed as growth inhibition at 2.5 J/cm'2 irradiation for 30 mins followed by drug treated for 72 hrs by MTT assay; conditions: A549, light or radiation study; how it was run: as §1
# [13] = tested on: MCF7; test: Photocytotoxicity against human MCF7 cells assessed as growth inhibition at 3.75 J/cm'2 irradiation for 30 mins followed by drug treated for 72 hrs by MTT assay; conditions: MCF7, light or radiation study; how it was run: as §1
# [14] = tested on: Jurkat; test: Photocytotoxicity against human Jurkat cells assessed as growth inhibition at 1.25 J/cm'2 irradiation for 30 mins followed by drug treated for 72 hrs by MTT assay; conditions: light or radiation study; how it was run: as §1
# [15] = tested on: MCF7; test: Photocytotoxicity against human MCF7 cells assessed as growth inhibition at 2.5 J/cm'2 irradiation for 30 mins followed by drug treated for 72 hrs by MTT assay; conditions: MCF7, light or radiation study; how it was run: as §1
SMILES,GI50 [1] [µM],GI50 [2] [µM],GI50 [3] [µM],GI50 [4] [µM],GI50 [5] [µM],GI50 [6] [µM],GI50 [7] [µM],GI50 [8] [µM],GI50 [9] [µM],GI50 [10] [µM],GI50 [11] [µM],GI50 [12] [µM],GI50 [13] [µM],GI50 [14] [µM],GI50 [15] [µM]
O=c1[nH]c2c(cc1S(=O)(=O)c1ccccc1)CCc1c-2cnn1-c1ccccc1,14.1,11.5,> 20,10.8,> 20,> 20,> 20,> 20,20,> 20,> 20,> 20,> 20,> 20,> 20
COc1ccc(-n2ncc3c4nc(OC)c(S(=O)(=O)c5ccccc5)cc4ccc32)cc1,0.09,16.2,0.16,> 20,0.99,0.76,> 20,0.42,> 20,> 20,0.54,0.35,0.59,1.5,1.23
COc1ccc(-n2ncc3c4[nH]c(=O)c(S(=O)(=O)c5ccccc5)cc4ccc32)cc1,4.26,8.36,> 20,6.56,> 20,> 20,> 20,> 20,> 20,> 20,> 20,5.39,> 20,> 20,> 20
CCOC(=O)c1cc2c([nH]c1=O)-c1cnn(-c3ccc(Cl)cc3)c1CC2,> 20,6.38,> 20,5,> 20,> 20,> 20,> 20,> 20,> 20,> 20,> 20,9.85,> 20,7.32
O=c1[nH]c2c(cc1S(=O)(=O)c1ccccc1)CCc1c-2cnn1-c1cccc(Cl)c1,9.53,> 20,> 20,6.41,> 20,> 20,> 20,> 20,4.55,> 20,> 20,14.1,> 20,> 20,> 20
COc1nc2c(cc1S(=O)(=O)c1ccccc1)CCc1c-2cnn1-c1ccccc1Cl,4.8,> 20,1.78,> 20,3.78,0.81,7.17,5.73,9.8,> 20,0.9,14.3,1.59,1.93,3.13
COc1nc2c(cc1S(=O)(=O)c1ccccc1)CCc1c-2cnn1-c1ccccc1,2.89,> 20,1.1,> 20,2.83,0.79,> 20,3.14,12.1,> 20,0.71,7.56,1.84,3.65,2.47
COc1nc2c(cc1S(=O)(=O)c1ccccc1)CCc1c-2cnn1Cc1ccccc1,5.74,> 20,1.41,> 20,3.83,1.3,6.1,5.32,8.43,> 20,1.4,10.4,3.05,2.48,4
COc1nc2c(ccc3c2cnn3-c2ccc(Cl)cc2)cc1S(=O)(=O)c1ccccc1,0.75,7.51,0.71,4.6,2.16,1.2,> 20,1.43,> 20,> 20,0.96,3.09,3.23,4.23,5.36
Cn1c2c(cc(S(=O)(=O)c3ccccc3)c1=O)CCc1c-2cnn1-c1cccc(Cl)c1,8.4,> 20,7.54,> 20,> 20,2.44,> 20,13.1,11.3,> 20,2.81,> 20,9.01,> 20,12.7
O=c1c(S(=O)(=O)c2ccccc2)cc2c(n1Cc1ccccc1)-c1cnn(-c3ccc(Cl)cc3)c1CC2,6.64,> 20,3.72,> 20,> 20,7.17,11.6,11.1,13.6,> 20,4.97,> 20,9.89,> 20,> 20
